# Calls of active or inactive are those of the source. The calls are words filed in the database; no cut-off is given here.
# Columns and labels:
# [1] = Therapeutic index, ratio of IC50 for human PBMC to IC50 for methicillin-resistant Staphylococcus aureus CIMRSA5; conditions: read-out: Ratio IC50
# Procedure, shortened: (§1)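 Therapeutic index is PBMC cytotoxicity IC50 divided by the antibacterial IC50 against each MRSA strain. PBMCs came from healthy volunteers, and their viability was read by CTG luminescent cell viability assay. Experiments were run in triplicate (N = 3).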
# [2] = tested on: Staphylococcus aureus; assay: Antibacterial activity against methicillin-resistant Staphylococcus aureus CIMRSA1 after 18 to 24 hrs by spectrophotometric analysis; format: functional, organism-based
# [3] = Therapeutic index, ratio of IC50 for human PBMC to IC50 for methicillin-resistant Staphylococcus aureus CIMRSA4; conditions: read-out: Ratio IC50; procedure, shortened: as §1
# [4] = tested on: Staphylococcus aureus; assay: Antibacterial activity against methicillin-resistant Staphylococcus aureus CIMRSA3 after 18 to 24 hrs by spectrophotometric analysis; format: functional, organism-based
# [5] = tested on: Staphylococcus aureus; assay: Antibacterial activity against methicillin-resistant Staphylococcus aureus CIMRSA5 after 18 to 24 hrs by spectrophotometric analysis; format: functional, organism-based
# [6] = tested on: Escherichia coli; assay: Antibacterial activity against Escherichia coli ATCC 25922 after 18 to 24 hrs by spectrophotometric analysis; format: functional, organism-based
# [7] = tested on: Vero; assay: Cytotoxicity against African green monkey Vero cells after 3 days by CTG luminescent cell viability assay; format: cell-based; conditions: Chlorocebus sabaeus, 72 h
# [8] = Therapeutic index, ratio of IC50 for human PBMC to IC50 for methicillin-resistant Staphylococcus aureus CIMRSA6; conditions: read-out: Ratio IC50; procedure, shortened: as §1
# [9] = Therapeutic index, ratio of IC50 for human PBMC to IC50 for methicillin-resistant Staphylococcus aureus CIMRSA2; conditions: read-out: Ratio IC50; procedure, shortened: as §1
# [10] = tested on: Staphylococcus aureus; assay: Antibacterial activity against methicillin-resistant Staphylococcus aureus CIMRSA6 after 18 to 24 hrs by spectrophotometric analysis; format: functional, organism-based
# [11] = Therapeutic index, ratio of IC50 for human PBMC to IC50 for methicillin-resistant Staphylococcus aureus CIMRSA7; conditions: read-out: Ratio IC50; procedure, shortened: as §1
# [12] = Therapeutic index, ratio of IC50 for human PBMC to IC50 for methicillin-resistant Staphylococcus aureus CIMRSA1; conditions: read-out: Ratio IC50; procedure, shortened: as §1
# [13] = tested on: Staphylococcus aureus; assay: Antibacterial activity against methicillin-resistant Staphylococcus aureus CIMRSA4 after 18 to 24 hrs by spectrophotometric analysis; format: functional, organism-based
# [14] = molecular target: DNA gyrase (Staphylococcus aureus) (UniProt P0A0K8+P20831); assay: (§2) Inhibition of supercoiling activity of Staphylococcus aureus DNA gyrase using relaxed pHOT1 plasmid DNA after 60 mins using ethidium bromide staining by […]electrophoresis analysis; format: protein-complex assay
# Chain of DNA gyrase (Staphylococcus aureus) (P0A0K8 2-644 limits assumed): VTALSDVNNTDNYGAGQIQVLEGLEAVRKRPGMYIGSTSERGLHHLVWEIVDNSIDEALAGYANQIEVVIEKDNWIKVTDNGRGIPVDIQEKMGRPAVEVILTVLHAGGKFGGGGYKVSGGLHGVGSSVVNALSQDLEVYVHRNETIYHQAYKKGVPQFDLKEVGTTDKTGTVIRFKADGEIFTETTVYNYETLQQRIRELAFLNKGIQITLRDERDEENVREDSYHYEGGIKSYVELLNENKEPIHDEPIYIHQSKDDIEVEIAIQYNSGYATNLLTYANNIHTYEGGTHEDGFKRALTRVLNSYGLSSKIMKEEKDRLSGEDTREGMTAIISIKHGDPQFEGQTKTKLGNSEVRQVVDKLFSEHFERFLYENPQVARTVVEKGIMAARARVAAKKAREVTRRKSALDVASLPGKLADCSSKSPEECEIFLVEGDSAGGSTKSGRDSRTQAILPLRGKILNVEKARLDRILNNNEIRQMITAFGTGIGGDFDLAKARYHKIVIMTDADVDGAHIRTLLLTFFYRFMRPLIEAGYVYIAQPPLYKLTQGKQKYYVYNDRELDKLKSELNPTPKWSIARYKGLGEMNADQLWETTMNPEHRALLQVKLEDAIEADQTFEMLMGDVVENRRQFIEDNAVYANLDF
# Chain of DNA gyrase (Staphylococcus aureus) (P20831 whole entry partner): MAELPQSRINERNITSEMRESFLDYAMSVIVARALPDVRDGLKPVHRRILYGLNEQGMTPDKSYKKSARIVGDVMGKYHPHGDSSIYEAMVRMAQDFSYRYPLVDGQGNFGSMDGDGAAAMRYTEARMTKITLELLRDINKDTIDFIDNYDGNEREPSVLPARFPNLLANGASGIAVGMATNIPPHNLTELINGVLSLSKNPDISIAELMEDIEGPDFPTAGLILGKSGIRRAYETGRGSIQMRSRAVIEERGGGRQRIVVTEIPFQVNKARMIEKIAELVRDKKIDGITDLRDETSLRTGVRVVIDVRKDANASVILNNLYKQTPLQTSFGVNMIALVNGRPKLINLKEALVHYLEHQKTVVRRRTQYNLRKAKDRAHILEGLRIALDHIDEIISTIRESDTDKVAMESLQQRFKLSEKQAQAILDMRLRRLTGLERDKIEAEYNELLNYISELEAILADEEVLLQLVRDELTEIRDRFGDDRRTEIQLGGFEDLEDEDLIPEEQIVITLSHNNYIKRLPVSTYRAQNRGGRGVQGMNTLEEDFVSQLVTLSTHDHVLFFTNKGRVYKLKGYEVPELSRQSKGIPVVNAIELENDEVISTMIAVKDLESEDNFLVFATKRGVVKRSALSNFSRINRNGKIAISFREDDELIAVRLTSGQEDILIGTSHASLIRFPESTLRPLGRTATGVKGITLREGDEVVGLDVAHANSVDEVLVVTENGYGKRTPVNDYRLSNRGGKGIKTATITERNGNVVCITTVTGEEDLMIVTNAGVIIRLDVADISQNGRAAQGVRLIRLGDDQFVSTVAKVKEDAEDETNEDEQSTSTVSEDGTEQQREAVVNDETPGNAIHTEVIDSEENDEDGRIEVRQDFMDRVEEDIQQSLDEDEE
# [15] = Therapeutic index, ratio of IC50 for human PBMC to IC50 for methicillin-resistant Staphylococcus aureus ATCC 43300; conditions: read-out: Ratio IC50; procedure, shortened: as §1
# [16] = tested on: Staphylococcus aureus; assay: Antibacterial activity against methicillin-resistant Staphylococcus aureus CIMRSA2 after 18 to 24 hrs by spectrophotometric analysis; format: functional, organism-based
# [17] = tested on: Staphylococcus aureus; assay: Antibacterial activity against methicillin-resistant Staphylococcus aureus CIMRSA7 after 18 to 24 hrs by spectrophotometric analysis; format: functional, organism-based
# [18] = tested on: PBMC; assay: Cytotoxicity against human PBMC after 3 days by CTG luminescent cell viability assay; format: cell-based; conditions: 72 h
# [19] = tested on: Staphylococcus aureus; assay: Antibacterial activity against methicillin-resistant Staphylococcus aureus ATCC 43300 after 18 to 24 hrs by spectrophotometric analysis; format: functional, organism-based
# [20] = Ratio of IC50 for human PBMC to IC50 for African green monkey Vero cells; format: cell-based; conditions: human PBMC versus Vero cells, read-out: Ratio IC50
# [21] = Therapeutic index, ratio of IC50 for human PBMC to IC50 for methicillin-resistant Staphylococcus aureus CIMRSA3; conditions: read-out: Ratio IC50; procedure, shortened: as §1
# [22] = molecular target: DNA gyrase (Staphylococcus aureus, UniProt P0A0K8+P20831); assay: as §2; format: protein-complex assay
# Chain of DNA gyrase (P0A0K8 whole entry): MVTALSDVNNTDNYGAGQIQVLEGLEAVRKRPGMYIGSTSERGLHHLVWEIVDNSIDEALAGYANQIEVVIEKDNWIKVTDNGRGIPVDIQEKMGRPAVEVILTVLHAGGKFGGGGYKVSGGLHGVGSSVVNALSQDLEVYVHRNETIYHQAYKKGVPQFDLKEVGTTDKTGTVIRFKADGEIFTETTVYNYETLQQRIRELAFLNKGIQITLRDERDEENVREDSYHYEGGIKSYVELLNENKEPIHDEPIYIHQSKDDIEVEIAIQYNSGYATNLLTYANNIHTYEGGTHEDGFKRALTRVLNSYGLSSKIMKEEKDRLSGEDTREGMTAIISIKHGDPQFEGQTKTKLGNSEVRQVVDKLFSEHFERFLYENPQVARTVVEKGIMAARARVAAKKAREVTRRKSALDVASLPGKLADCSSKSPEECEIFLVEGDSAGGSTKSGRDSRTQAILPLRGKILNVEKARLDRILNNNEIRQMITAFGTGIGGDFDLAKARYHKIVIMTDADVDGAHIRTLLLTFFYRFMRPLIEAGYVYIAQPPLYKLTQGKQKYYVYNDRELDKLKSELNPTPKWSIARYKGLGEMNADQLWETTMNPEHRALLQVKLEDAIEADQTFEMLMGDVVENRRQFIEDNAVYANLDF
# Chain of DNA gyrase (P20831 whole entry): as the sequence (P20831 whole entry partner) above
Compound,selectivity ratio [1],IC50 [2] [µg/mL],MIC [2] [µg/mL],selectivity ratio [3],IC50 [4] [µg/mL],MIC [4] [µg/mL],IC50 [5] [µg/mL],MIC [5] [µg/mL],IC50 [6] [µg/mL],IC50 [7] [µg/mL],selectivity ratio [8],IC50 [10] [µg/mL],IC50 [13] [µg/mL],MIC [13] [µg/mL],IC50 [16] [µg/mL],MIC [16] [µg/mL],IC50 [17] [µg/mL],MIC [17] [µg/mL],IC50 [19] [µg/mL],MIC [19] [µg/mL],also measured
COc1cc(/C=C/C(=O)/C=C/c2ccc(O)c(OC)c2)ccc1O,0.2,141,250,0.3,124,250,202,500,> 1000,5.7,0.2,195,185,500,133,250,303,500,111,250,selectivity ratio [9]: 0.4; MIC [10]: 500 µg/mL; selectivity ratio [11]: 0.2; selectivity ratio [12]: 0.3; inhibition [14]: inactive; selectivity ratio [15]: 0.4; IC50 [18]: 46.9 µg/mL; selectivity ratio [20]: 8.2; selectivity ratio [21]: 0.4
COc1cccc(OC)c1C(=O)N[C@@H]1C(=O)N2[C@@H]1SC(C)(C)[C@@H]2C(=O)O [METHICILLIN],–,2.2,7.8,–,2.2,3.9,1.9,3.9,> 1000,–,–,1.2,11.8,31.3,11.8,31.3,1.3,3.9,0.98,1.95,–
CCCCCCCCCCCCCCCC(=O)Oc1ccc(/C=C/C(=O)/C=C/c2ccc(OC(=O)CCCCCCCCCCCCCCC)c(OC)c2)cc1OC,–,> 1000,–,–,> 1000,–,> 1000,–,> 1000,–,–,> 1000,> 1000,–,> 1000,–,> 1000,–,> 1000,–,inhibition [14]: inactive
CCCCCCCCCCCCCCCC(=O)O [PALMITIC ACID],–,> 1000,–,–,> 1000,–,> 1000,–,> 1000,–,–,> 1000,> 1000,–,> 1000,–,> 1000,–,> 1000,–,–
CCCCCCCCCCCCCC#CC(=O)Oc1ccc(/C=C/C(=O)/C=C/c2ccc(OC(=O)C#CCCCCCCCCCCCCC)c(OC)c2)cc1OC,9.7,30.3,62.5,9.9,34.2,62.5,25.4,31.3,> 1000,> 100,6.3,38.9,24.9,31.3,34.9,62.5,34.2,62.5,39.5,62.5,selectivity ratio [9]: 7.1; MIC [10]: 62.5 µg/mL; selectivity ratio [11]: 7.2; selectivity ratio [12]: 8.1; IC50 [22]: 126 µM; selectivity ratio [15]: 6.2; IC50 [18]: 247 µg/mL; selectivity ratio [21]: 7.2

# From ChEMBL document CHEMBL3632517, “Chemical conjugation of 2-hexadecynoic acid to C5-curcumin enhances its antibacterial activity against multi-drug resistant bacteria” (Bioorg Med Chem Lett, 2015)
